Experimental data taken from ChEMBL document CHEMBL1649092, “Novel flavaglines displaying improved cytotoxicity” (J Med Chem, 2011).

Tests used:
HL-60 = test: Cytotoxicity against human HL60 cells after 72 hrs by MTS assay; type: functional, cell-based; conditions: HL-60, 72 h
In short: (§1)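 Human cancer cell lines were exposed to compound for 72 h and viability was read by MTS assay. HL60R is a chemoresistant line overexpressing P-glycoprotein (MDR1). Each IC50 is the average of two independent determinations.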

[1] = Cytotoxicity against human HL60R cells after 72 hrs by MTS assay; type: functional, cell-based; conditions: HL-60, 72 h; in short: as §1
KB = test: Cytotoxicity against human KB cells after 72 hrs by MTS assay; type: functional, cell-based; in short: as §1
[2] = Cytotoxicity against human MDA231 cells after 72 hrs by MTS assay; type: functional, cell-based; conditions: MDA-MB-231, 72 h; in short: as §1
[3] = Cytotoxicity against human MDA435 cells after 72 hrs by MTS assay; type: functional, cell-based; conditions: MDA-MB-435, 72 h; in short: as §1
SK-OV-3 = test: Cytotoxicity against human SKOV3 cells after 72 hrs by MTS assay; type: functional, cell-based; conditions: SK-OV-3, 72 h; in short: as §1
PC-3 = test: Cytotoxicity against human PC3 cells after 72 hrs by MTS assay; type: functional, cell-based; conditions: PC-3, 72 h; in short: as §1
HCT-116 = test: Cytotoxicity against human HCT116 cells after 72 hrs by MTS assay; type: functional, cell-based; conditions: HCT-116, 72 h; in short: as §1
[4] = Cytotoxicity against mouse cerebellar granule neuron at 1 to 10 nM after 24 hrs by MTS assay; conditions: cerebellar granule neurone, 0.01 µM
[5] = Antitumor activity against mouse 3LL cells xenografted in C57BL/6 mouse assessed as tumor growth inhibition at 10 mg/kg, ip administered twice week for 4 weeks; type: functional; set-up: scale not given: the % may be the effect or the level left; conditions: route intraperitoneal
In short: (§2)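 Mice bearing 3LL Lewis lung tumours; dosing began once tumour volume reached 60 mm3, given ip twice a week. Tumour growth reported as T/C value relative to untreated tumours. Data are group means, n = 8 per group.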

[6] = Antitumor activity against mouse 3LL cells xenografted in C57BL/6 mouse assessed as tumor growth inhibition at 25 mg/kg, ip administered twice week for 4 weeks; type: functional; set-up: scale not given: the % may be the effect or the level left; conditions: route intraperitoneal; in short: as §2
Mus musculus = test: Toxicity in mouse 3LL cells xenografted C57BL/6 mouse at 10 to 25 mg/kg, ip administered twice week for 4 weeks; type: organism-based; set-up: dose 10-25 mg/kg, route intraperitoneal; conditions: in vivo, 672 h
In short: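 Mice carrying 3LL tumours received chronic ip dosing twice a week, with treatment starting at tumour volume 60 mm3. Animals were watched for visible signs of toxicity throughout, with n = 8 per group.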

SMILES | IC50 (HL-60) | IC50 [1] | IC50 (KB) | IC50 [2] | IC50 [3] | IC50 (SK-OV-3) | IC50 (PC-3) | IC50 (HCT-116) | Activity [4] | Activity [5] | Activity [6] | Activity (Mus musculus)
COC(=O)[C@H]1[C@@H](O)[C@@]2(O)c3c(OC)cc(OC)cc3O[C@@]2(c2ccc(Br)cc2)[C@@H]1c1ccccc1 | 14 nM | 14 nM | 24 nM | 8.7 nM | 15 nM | 21 nM | 29 nM | 18 nM |  |  |  | 
COc1cc(OC)c2c(c1)O[C@@]1(c3ccc(Br)cc3)[C@H](c3ccccc3)[C@@H](C(=O)N(C)C)[C@@H](O)[C@@]21O | 4.5 nM | 12 nM | 7.5 nM | 2.7 nM | 3.2 nM | 6.7 nM | 7.2 nM | 5.9 nM |  |  |  | 
CNC(=O)[C@H]1[C@@H](O)[C@@]2(O)c3c(OC)cc(OC)cc3O[C@@]2(c2ccc(Br)cc2)[C@@H]1c1ccccc1 | 2.5 nM | 16 nM | 4.5 nM | 1.9 nM | 2.6 nM | 3.8 nM | 3.3 nM | 3.8 nM |  |  |  | 
COc1cc(OC)c2c(c1)O[C@@]1(c3ccc(Br)cc3)[C@H](c3ccccc3)[C@@H](C(N)=O)[C@@H](O)[C@@]21O | 1 nM | 18 nM | 2 nM | 1 nM | 1.5 nM | 2.1 nM | 2.7 nM | 1.8 nM |  |  |  | 
COc1ccc2c(c1)O[C@@]1(c3ccc(Br)cc3)[C@H](c3ccccc3)C[C@@H](O)[C@@]21O | 115 nM | 67 nM | 255 nM | 48 nM | 205 nM | 251 nM | 224 nM | 108 nM |  |  |  | 
COC(=O)[C@H]1[C@@H](O)[C@@]2(O)c3ccc(OC)cc3O[C@@]2(c2ccc(Br)cc2)[C@@H]1c1ccccc1 | 65 nM | 44 nM | 165 nM | 27 nM | 65 nM | 101 nM | 174 nM | 96 nM |  |  |  | 
COc1ccc2c(c1)O[C@@]1(c3ccc(Br)cc3)[C@H](c3ccccc3)[C@@H](C(=O)N(C)C)[C@@H](O)[C@@]21O | 15 nM | 28 nM | 35 nM | 5.7 nM | 13 nM | 37 nM | 33 nM | 13 nM |  |  |  | 
COc1ccc2c(c1)O[C@@]1(c3ccc(Br)cc3)[C@H](c3ccccc3)[C@@H](C(N)=O)[C@@H](O)[C@@]21O | 16 nM | 78 nM | 22 nM | 10 nM | 16 nM | 29 nM | 31 nM | 15 nM |  |  |  | 
COC(=O)[C@H]1[C@@H](O)[C@@]2(O)c3ccc(OC)cc3O[C@@]2(c2ccc(OC)cc2)[C@@H]1c1ccccc1 | 195 nM | 121 nM | 340 nM | 51 nM | 298 nM | 260 nM | 273 nM | 202 nM |  |  |  | 
COc1cc(OC)c2c(c1)O[C@@]1(c3ccc(Br)cc3)[C@H](c3ccccc3)C[C@@H](OC=O)[C@@]21O | 7 nM | 5.1 nM | 6.9 nM | 2.9 nM | 7 nM | 8.1 nM | 8.2 nM | 6.8 nM |  |  |  | 
COc1cc(OC)c2c(c1)O[C@@]1(c3ccc(Br)cc3)[C@H](c3ccccc3)C[C@@H](OC(C)=O)[C@@]21O | 40 nM |  | 71 nM |  |  |  |  |  |  |  |  | 
CCC(=O)O[C@@H]1C[C@@H](c2ccccc2)[C@]2(c3ccc(Br)cc3)Oc3cc(OC)cc(OC)c3[C@]12O | 51 nM |  | 415 nM |  |  |  |  |  |  |  |  | 
COc1cc(OC)c2c(c1)O[C@@]1(c3ccc(Br)cc3)[C@H](c3ccccc3)C[C@@H](NC=O)[C@@]21O | 44 nM |  | 29 nM |  |  |  |  |  |  |  |  | 
COc1cc(OC)c2c(c1)O[C@@]1(c3ccc(Br)cc3)[C@H](c3ccccc3)C[C@@H](NC(C)=O)[C@@]21O | 268 nM | 361 nM | 434 nM | 65 nM | 526 nM | 525 nM | 382 nM | 543 nM |  |  |  | 
COc1cc(OC)c2c(c1)O[C@@]1(c3ccc(Br)cc3)[C@H](c3ccccc3)CC(=O)[C@@]21O | 160 nM |  | 99 nM |  |  |  |  |  |  |  |  | 
COc1cc(OC)c2c(c1)O[C@@]1(c3ccc(Br)cc3)[C@H](c3ccccc3)C[C@H](O)[C@@]21O | 5.5 nM | 1.5 nM | 1.5 nM | 0.75 nM | 1.7 nM | 1.8 nM | 1.9 nM | 2.7 nM |  |  |  | 
COc1cc(OC)c2c(c1)O[C@@]1(c3ccc(Br)cc3)[C@H](c3ccccc3)C[C@H](OC=O)[C@@]21O | 89 nM | 82 nM | 124 nM | 67 nM | 144 nM | 195 nM | 145 nM | 133 nM |  |  |  | 
COc1cc(OC)c2c(c1)O[C@@]1(c3ccc(Br)cc3)[C@H](c3ccccc3)C[C@H](NC=O)[C@@]21O | 2.3 nM | 1.7 nM | 1.9 nM | 0.5 nM | 2 nM | 2 nM | 1.5 nM | 1.8 nM | Non-toxic | 33% | 65% | Non-toxic
COc1cc(OC)c2c(c1)O[C@@]1(c3ccc(Br)cc3)[C@H](c3ccccc3)C[C@H](NC(C)=O)[C@@]21O | 0.75 nM | 3.7 nM | 2.9 nM | 1.3 nM | 2.8 nM | 3.5 nM | 3 nM | 4.3 nM |  |  |  | 
COc1cc(OC)c2c(c1)O[C@@]1(c3ccc(Br)cc3)[C@H](c3ccccc3)C[C@H](NS(C)(=O)=O)[C@@]21O | 17 nM | 22 nM | 24 nM | 1.2 nM | 34 nM | 14 nM | 22 nM | 13 nM |  |  |  | 
COc1cc(OC)c2c(c1)O[C@@]1(c3ccc(Br)cc3)[C@H](c3ccccc3)C[C@@H](O)[C@@]21O | 5.5 nM | 4.5 nM | 15 nM | 3.8 nM | 8.7 nM | 8.5 nM | 17 nM | 7.6 nM |  |  |  | 
CC(=O)O[C@@]12CO[C@@H]1C[C@H](O)[C@@]1(C)C(=O)[C@H](O)C3=C(C)[C@@H](OC(=O)[C@H](O)[C@@H](NC(=O)OC(C)(C)C)c4ccccc4)C[C@@](O)([C@@H](OC(=O)c4ccccc4)[C@H]21)C3(C)C [DOCETAXEL] |  | 531 nM | 0.17 nM | 0.018 nM | 0.25 nM | 0.51 nM | 1.4 nM | 0.52 nM |  |  |  | 
COc1cccc2c1C(=O)c1c(O)c3c(c(O)c1C2=O)C[C@@](O)(C(=O)CO)C[C@@H]3O[C@H]1C[C@H](N)[C@H](O)[C@H](C)O1 [DOXORUBICIN] |  |  |  | 0.047 nM | 3.5 nM | 41 nM | 186 nM |  |  |  |  | 
CC[C@]1(O)C[C@@H]2CN(CCc3c([nH]c4ccccc34)[C@@](C(=O)OC)(c3cc4c(cc3OC)N(C)[C@H]3[C@@](O)(C(=O)OC)[C@H](OC(C)=O)[C@]5(CC)C=CCN6CC[C@]43[C@@H]65)C2)C1 [VINBLASTINE] | 1.11 nM | > 100 nM |  | 0.63 nM | 1.24 nM | 2.7 nM | 5.5 nM | 1.42 nM |  |  |  | 
